STAT1 inh – STAT1 signaling inhibition; 200,000 compounds, 0.35% hits; inhibition, % at 5.5 µM; AID 920; NIH 3T3 STAT1-luciferase reporter, IFN-gamma, luminescence;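 active means inhibition above a set limit, the mean inhibition across all tested compounds plus 3 SD, cut at about 34% in these data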;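 further: 0% = IFN-gamma with DMSO and 100% = IFN-gamma with 300 µM nifuroxazide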
HSP90 refold inh – inhibitors of HSP90 luciferase refolding in rabbit reticulocyte lysate; 290,000 compounds, 0.91% hits; inhibition, % at 5.6 µM; AID 1789; luciferase refolding luminescence, 3 h;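 active means inhibition above the screen-wide mean plus 3 SD, computed separately per campaign, cut at about 16% in these data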;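 further: 0% = DMSO wells and 100% = 60 µM geldanamycin wells; inhibitors lower the luminescence because luciferase stays unfolded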
STAT3 blocker – STAT3 signaling inhibition; U3A cells, IL-6 STAT3-luciferase reporter, luminescence; host cell line lacks STAT1; inhibition, % at 5.5 µM; 190,000 compounds, 0.89% hits; AID 862;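 active means inhibition above the mean inhibition across all screened compounds plus 3 SD, cut at about 44% in these data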;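 further: 0% = DMSO only wells and 100% = 100 µM nifuroxazide control wells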
TRAIL sens C8 – caspase-8 TRAIL sensitization; 360,000 compounds, 1% hits; inhibition (viability loss, TRAIL sensitization), % at 10 µM; NB7+C8 cells + TRAIL, ATPlite viability luminescence;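 active means compounds causing at least 50% loss of cell viability in the single-dose screen, relative to plate controls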
PPC-1+TRAIL kill – PPC-1 cancer cell killing with TRAIL present; PPC-1 cells + TRAIL, ATPLite viability luminescence; cell killing (% activity), % at 4 µM or 5 µM; 220,000 compounds, 0.41% hits; AID 1443;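 active means cell killing above 50% in the first pass at 4 µM, then a duplicate retest at 5 µM averaging 50% or more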;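 further: plate controls were cells with TRAIL plus DMSO for no effect and medium-only wells lacking cells for full effect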
STAT3 activator – STAT3 signaling activation | 190,000 compounds, 0.91% hits | activation (% of control), % at 5.6 µM | U3A cells, IL-6 STAT3-luciferase reporter, luminescence; 100% = signal with IL-6 EC80 alone;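 active means activation above the screen-wide mean of compound activation plus 3 SD, cut at about 130% in these data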;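 further: 0% = background luminescence of wells with medium and substrate only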
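Test system: human U3A cells carrying STAT3-luciferase construct; control set: IL-6-only wells as 100% reference; timing: compound pre-incubation 1 h before IL-6, then 6 h stimulation at 37 °C; also added: IL-6 stimulus at 33 ng/mL final; evaluation: % activation versus median of IL-6-stimulated wells; detection: reporter luminescence signal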
* hit, by the source's call; x = no result given. Rows were chosen to be rich in hits. Some 2.3% of all compounds tested hit in one or more screens of this group.

SMILES	STAT1 inh	HSP90 refold inh	STAT3 blocker	TRAIL sens C8	PPC-1+TRAIL kill	STAT3 activator
Cc1ccc(S(=O)(=O)N2C[C@H]3[C@H]4C(=O)N(c5ccccc5)C(=O)[C@H]4CC(=O)[C@H]3[C@@H]2c2ccc(Cl)cc2)cc1	x	x	x	-29.6	x	x
COc1ccc(NC(=O)CN(C)C(=O)c2csc3c2CCCC3)cc1	x	x	x	3.9	x	x
Cc1ccc(C(=O)Nc2nc3ccccc3c(=O)s2)cc1	-27.6	-0.3	21.4	61.0*	39.5	84.8
O=C(NC1=NCCS1)c1cccs1	2.0	-5.0	-1.3	44.9*	-0.3	104.8
CCc1nnc(NS(=O)(=O)c2ccc(N=Cc3c(C)[nH]n(-c4ccc(C)c(C)c4)c3=O)cc2)s1	-12.2	2.6	1.9	56.1*	43.5	100.6
[O-][N+]1=c2ccc(Nc3ccccc3)cc2=NC12CCCCC2	-37.3	8.9	-4.2	69.5*	11.2	106.3
Cc1ccnc(NC(=S)NC(=O)c2ccco2)c1	-33.4	-2.9	9.2	52.8*	26.7	100.8
FC(F)(F)c1cccc(CC2CN(Cc3ccccc3)Cc3ccccc3N2c2cc(Cl)cc(Cl)c2)c1 (stereo not given)	x	x	x	60.3*	x	x
N#CC(=C1N=c2ccccc2=N1)c1c(O)[nH]c2ccccc12	-11.7	-0.7	-15.3	x	11.6	118.8
C/C(=N\Nc1nc2ccccc2s1)c1cccs1	-65.0	-4.2	-14.4	66.9*	43.1	109.3
Cn1cc(/C=C2/SC(=O)N(c3ccccc3)C2=O)c2ccccc21	-36.4	-1.7	-83.6	-1.0	6.7	172.3*
CCOc1cc(/C=C/c2cc(C(=O)O)c3ccccc3n2)ccc1O	-3.1	1.7	11.9	37.5	21.8	91.6
C=C1C(=O)C23C(O)C1CCC2C12CCCC(C)(COC(C)=O)C1C(O)C3(O)OC2 (stereo not given)	x	x	x	73.8*	x	x
COc1ccc(NC(=O)c2cc(C)nc3ccccc23)cc1S(=O)(=O)N1CCOCC1	x	x	x	-0.4	x	x
Cc1ccc(NC(=O)CSc2nn(-c3ccccc3)c(=S)s2)cc1S(=O)(=O)N(C)C	9.8	2.0	25.2	66.0*	-12.3	80.1
CCN(Cc1nc(-c2ccccc2)no1)C(=O)c1ccco1	x	-0.5	x	0.3	x	x
CC(/C=N/NC(=O)c1nn(C)c(C)c1Br)=C\c1ccccc1	-35.6	-4.8	10.3	56.7*	53.8*	93.5
O=c1cc[nH]c2ccc(Cl)cc12	2.0	-2.0	0.0	-15.7	-6.5	97.6
CCNC1=C(Cl)C(=O)c2ccccc2C1=O	-5.0	6.1	4.0	2.6	6.6	94.3
O=C1c2ccccc2/C(=C\C#Cc2ccccn2)N1c1ccccc1	x	x	x	73.8*	x	x
Cc1ccc(S(=O)(=O)n2ccc3c(OCCOCCNCc4ccc(F)cc4)cccc32)cc1	x	4.2	x	52.5*	x	x
CC(c1ccccc1)N1CCn2c(nc3cc(NC(=O)NC4CCCCC4)ccc32)C1 (stereo not given)	3.3	10.0	16.9	-2.3	5.0	88.5
Cn1c(=O)n(C)c2cc([N+](=O)[O-])c(N3CCN(S(=O)(=O)c4ccc(C(C)(C)C)cc4)CC3)cc21	9.6	-1.9	14.7	-7.2	30.5	93.7
CCOc1ccc(-n2cc(-c3ccccc3)c3c(SC(C)C(=O)OC)ncnc32)cc1 (stereo not given)	9.2	-2.3	4.0	5.8	13.6	101.2
O=C(NC(=S)Nc1ccccn1)c1ccccc1	x	3.5	x	68.6*	41.8	x
SMILES	STAT1 inh	HSP90 refold inh	STAT3 blocker	TRAIL sens C8	PPC-1+TRAIL kill	STAT3 activator
COc1ccc(-c2cn3cc(C(F)(F)F)cc(Cl)c3n2)cc1	-58.4	-4.1	-67.2	38.6	27.6	161.1*
CC12CCCCN1CCCc1c2[nH]c2ccccc12 (stereo not given)	-5.0	-2.4	-36.3	5.0	21.5	135.6*
COC(=O)C[C@H]1C=C[C@H](NC(=O)Nc2ccccc2)[C@@H](CO)O1	x	x	x	-16.1	x	x
O=C(NC(=S)N1CCN(c2nc(-c3ccccc3)cs2)CC1)c1cccnc1	-1.5	-3.5	9.5	1.1	22.0	95.6
CN(C)C/C=C/C(O)(c1ccccc1)c1ccccc1	x	-1.2	x	22.2	8.8	x
CC(C)(C)OC(=O)NCc1ccc(NC(=O)c2nc[nH]c2C(=O)NCCNC(=O)c2[nH]cnc2C(=O)Nc2ccc(CNC(=O)OC(C)(C)C)cc2)cc1	x	x	x	88.2*	x	x
O=C(Nc1nc2ccc(SC(F)F)cc2s1)c1ccc2c(c1)S(=O)(=O)c1ccccc1C2=O	3.5	1.1	12.7	x	3.0	91.0
O=S1(=O)CCOC[C@H](Cc2ccccc2)N1Cc1ccccc1	x	x	x	-11.5	x	x
CN=C1S/C(=C\c2ccc(OCC(=O)OC)c(OC)c2)C(=O)N1C	x	2.2	x	13.6	x	x
COc1ccc(/C(C)=N/Nc2ccc(C(=O)O)cc2)cc1OC	-62.7	26.1*	-25.0	-0.1	17.0	125.1
COc1ccc(-c2c(-c3ccc(OC)nc3)c3ccccc3n2C)cc1	x	x	x	19.0	x	x
C(=NN1CCCCCC1)c1ccc2ccccc2n1	x	x	x	90.2*	x	x
COC(=O)c1c(C)[nH]c(C(=O)OCC(=O)N(CC(C)C)c2c(N)n(Cc3ccccc3)c(=O)[nH]c2=O)c1C	x	x	x	9.5	x	x
c1ccc2c(c1)COc1c3cc4c(cc3nn1-2)OCO4	x	x	x	58.7*	x	x
CN(C)S(=O)(=O)c1ccc(Nc2ccc(-c3ccc4c(c3)OCCO4)nn2)cc1	3.0	0.5	13.6	19.2	20.7	91.8
COc1cccc(/C=C/C(=O)c2ccc3c(c2)OCCO3)c1OC	x	0.8	x	71.2*	x	x
CCCc1cc(=O)oc2c3c(cc(OCC(=O)N[C@@H](C)C(=O)O)c12)OC(C)(C)CC3	x	1.6	x	-7.5	x	x
Cc1ccc(CSc2ncccc2C(=O)O)cc1	4.5	2.7	2.1	-7.7	5.4	98.4
Cc1ccc(CSc2nc3ccncc3n2CC(=O)Nc2cc(C)cc(C)c2)cc1	2.0	3.0	-4.4	50.7*	19.2	103.7
CC1CCc2c(sc(NC(=O)C3=COCCO3)c2C(N)=O)C1 (stereo not given)	x	x	x	55.4*	x	x
O=S1(=O)N=C(Nc2ccc(N3CCOCC3)c(Cl)c2)c2ccccc21	-49.0	-1.0	-12.0	9.6	7.8	120.1
Cc1nn(-c2nc3ccccc3s2)c(N)c1Sc1ccc(F)cc1	-41.8	-1.1	-59.0	38.2	6.3	158.0*
O=S(=O)(NC1c2cccc3cccc(c23)C1N1CCN(CCO)CC1)c1ccccc1 (stereo not given)	-1.1	5.2	-29.5	-3.4	21.8	133.8*

High-throughput results as filed in PubChem.
